Measured values reported in ChEMBL document CHEMBL2390882, “Synthesis and biological evaluation of novel thiazolidinone derivatives as potential anti-inflammatory agents” (Eur J Med Chem, 2013).
Values joined by “and” are separate entries in the source; they are usually repeats but may differ in a detail not shown here. Equal entries are not always repeated. Active and inactive are the calls of the source. No cut-off for these calls is given here.

Tests used:
RAW264.7 [1] = assay: Antiinflammatory activity in mouse RAW264.7 cells assessed as inhibition of LPS-induced TNFalpha release at 10 uM incubated for 2 hrs prior to LPS challenge measured after 22 hrs by ELISA relative to LPS-treated control; format: functional
Method in brief: (§1)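 RAW 264.7 macrophages in DMEM with 10% heat-inactivated FBS, plated at 4.0×10⁵/plate overnight. Pretreated 2 h with compound at 10 µM (curcumin 10 µM as reference), then LPS 0.5 µg/ml for 22 h. Medium cytokine measured by mouse ELISA kit and normalized to cell-lysate total protein. Expressed as % of LPS control, mean ±SEM of 4 independent experiments.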

RAW264.7 [2] = assay: Antiinflammatory activity in mouse RAW264.7 cells assessed as inhibition of LPS-induced IL6 release at 10 uM incubated for 2 hrs prior to LPS challenge measured after 22 hrs by ELISA relative to LPS-treated control; format: functional; conditions: for inhibition at 10 µM: Mus musculus, RAW264.7; method in brief: as §1
RAW264.7 [3] = assay: Cytotoxicity against mouse RAW264.7 cells assessed as cell viability at 20 uM after 48 hrs by MTT assay; format: cell-based; conditions: raw264.7, 48 h
Method in brief: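 RAW264.7 cells seeded at 5000/well in 1640 medium with 5% heat-inactivated serum and grown 24 h before treatment. Compounds (DMSO stock) tested at 20 µM final for 48 h. MTT (5 mg/ml in 0.9% NaCl) added for 3 h, formazan dissolved in DMSO, absorbance read at 570 nm.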

RAW264.7 [4] = assay: Antiinflammatory activity in mouse RAW264.7 cells assessed as inhibition of LPS-induced TNFalpha release incubated for 2 hrs prior to LPS challenge measured after 22 hrs by ELISA; format: functional, cell-based
Method in brief: (§2)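 RAW 264.7 cells plated at 1.2×10⁶/plate overnight, pretreated 2 h at 0.3, 1.1, 3.3 and 10 µM, then stimulated with LPS 0.5 µg/ml for 22 h. Secreted cytokine quantified by ELISA and normalized to total cell protein, given as % of LPS control. IC50 derived from the concentration-response, 3-5 independent experiments.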

RAW264.7 [5] = assay: Antiinflammatory activity in mouse RAW264.7 cells assessed as inhibition of LPS-induced IL6 release incubated for 2 hrs prior to LPS challenge measured after 22 hrs by ELISA; format: functional, cell-based; method in brief: as §2
Mus musculus [6] = assay: Antiinflammatory activity in C57BL/6 mouse assessed as decrease in LPS-induced septic death at 15 mg/kg, ip administered 15 mins prior to LPS challenge measured every 1 day for 7 days relative to LPS-treated control; format: functional, organism-based; set-up: dose 15 mg/kg
Method in brief: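 Male C57BL/6 mice, 18-22 g ([…]), acclimatized at least 7 days. Drug at 2 mg/mL in macrogol 15 hydroxystearate (5-10%) with or without MCT (0.5-2%), dosed i.p. 15 min before LPS (20 mg/kg i.v.). Vehicle controls received 10% solubilizer with 2% MCT. Survival recorded daily for 7 days, n=12 per group.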

Mus musculus [7] = assay: Antiinflammatory activity in LPS-treated C57BL/6 mouse assessed as survival rate at 15 mg/kg, ip administered 15 mins measured every 1 day for 7 days relative to LPS-treated control; format: functional; conditions: C57BL/6, ip, route intraperitoneal
Method in brief: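 Male C57BL/6 mice (18-22 g, acclimatized ≥7 days) got LPS 20 mg/kg i.v. and drug 15 mg/kg i.p. either 15 min before or 15 min after. The drug was given at 2 mg/mL in macrogol 15 hydroxystearate (5-10% final), with or without MCT (0.5-2%), dissolved at 37 °C. Controls received vehicle. Survival was recorded daily for 7 days, with 12 mice per group.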

Structure (SMILES) | inhibition (RAW264.7 [1]) | inhibition (RAW264.7 [2]) | Activity (RAW264.7 [3]) | also measured
O=c1/c(=C/c2ccccc2[N+](=O)[O-])sc2nc3ccccc3n12 | Active | Active | Non-toxic | –
CCOC(=O)C1=C(C)N=c2s/c(=C\c3cccc(OC)c3O)c(=O)n2C1c1ccccc1 (centres undefined) | Active | Active | Non-toxic | –
Cn1cccc1/C=c1\sc2n(c1=O)CCN=2 | – | – | Non-toxic | inhibition at 10 µM (RAW264.7 [1]): > 50%; inhibition at 10 µM (RAW264.7 [2]): > 50%
CCOc1ccc(Br)cc1/C=c1\sc2nc3ccccc3n2c1=O | Active | Active | Non-toxic | –
O=c1/c(=C/c2ccccc2Cl)sc2nc3ccccc3n12 | Active | Active | Non-toxic | –
O=c1/c(=C/c2ccc3ccccc3c2)sc2nc3ccccc3n12 | Active | Active | Non-toxic | –
Cc1ccc(/C=c2\sc3nc4ccccc4n3c2=O)s1 | Active | Active | Non-toxic | –
O=c1/c(=C/c2ccc(N3CCOCC3)cc2)sc2n1CCN=2 | Active | – | Non-toxic | inhibition at 10 µM (RAW264.7 [2]): > 50%
O=c1/c(=C/c2ccccc2F)sc2nc3ccccc3n12 | Active | Active | Non-toxic | –
COc1cc(/C=c2\sc3nc4ccccc4n3c2=O)ccc1O | Active | Active | Non-toxic | –
O=c1/c(=C/c2ccccc2Cl)sc2n1CCN=2 | Active | Active | Non-toxic | –
CCOC(=O)C1=C(C)N=c2s/c(=C\c3ccccc3F)c(=O)n2C1c1ccccc1 (centres undefined) | Active | Active | Non-toxic | –
O=c1/c(=C/c2cccc(Cl)c2Cl)sc2nc3ccccc3n12 | Active | Active | Non-toxic | –
COc1cccc(/C=c2\sc3ncnn3c2=O)c1OC | Active | Active | Non-toxic | –
O=c1/c(=C/c2cccs2)sc2nc3ccccc3n12 | Active | Active | Non-toxic | –
Cc1ccc(/C=c2\sc3ncnn3c2=O)s1 | Active | Active | Non-toxic | –

Structure (SMILES) | inhibition (RAW264.7 [1]) | inhibition (RAW264.7 [2]) | Activity (RAW264.7 [3]) | also measured
Cc1ccc(/C=c2\sc3n(c2=O)CCN=3)s1 | – | Active | Non-toxic | inhibition at 10 µM (RAW264.7 [1]): > 50%
O=c1/c(=C/c2c[nH]c3ccccc23)sc2ncnn12 | Active | – | Non-toxic | inhibition at 10 µM (RAW264.7 [2]): > 50%
COc1ccccc1/C=c1\sc2nc3ccccc3n2c1=O | Active | Active | Non-toxic | –
O=c1/c(=C/c2ccc(N3CCOCC3)cc2)sc2ncnn12 | – | – | Non-toxic | inhibition at 10 µM (RAW264.7 [1]): > 50%; inhibition at 10 µM (RAW264.7 [2]): > 50%
CCOC(=O)C1=C(C)N=c2s/c(=C\c3cccc4ccccc34)c(=O)n2C1c1ccccc1 (centres undefined) | Active | Active | Non-toxic | –
O=c1/c(=C/c2ccccc2Br)sc2ncnn12 | – | – | Non-toxic | inhibition at 10 µM (RAW264.7 [1]): > 50%; inhibition at 10 µM (RAW264.7 [2]): > 50%
Cc1ccc(/C=c2\sc3nc4ccccc4n3c2=O)c(C)c1 | Active | Active | Non-toxic | –
CCOC(=O)C1=C(C)N=c2s/c(=C\c3ccc(C)cc3C)c(=O)n2C1c1ccccc1 (centres undefined) | Active | Active | Non-toxic | –
O=c1/c(=C/c2ccc(N3CCOCC3)cc2)sc2nc3ccccc3n12 | Active | Active | Non-toxic | –
CCOC(=O)C1=C(C)N=c2s/c(=C\c3cccn3C)c(=O)n2C1c1ccccc1 (centres undefined) | – | – | Non-toxic | IC50 (RAW264.7 [4]): > 10 µM; inhibition at 10 µM (RAW264.7 [1]): 60%; IC50 (RAW264.7 [5]): 6.39 µM; inhibition (INH) (RAW264.7 [2]): 50% and 87%
O=c1/c(=C/c2c[nH]c3ccccc23)sc2nc3ccccc3n12 | Active | – | Non-toxic | inhibition at 10 µM (RAW264.7 [2]): > 50%
O=c1/c(=C/c2ccccc2Br)sc2nc3ccccc3n12 | Active | Active | Non-toxic | –
CCOC(=O)C1=C(C)N=c2s/c(=C\c3ccccc3Br)c(=O)n2C1c1ccccc1 (centres undefined) | Active | Active | Non-toxic | –
COc1ccc(/C=c2\sc3nc4ccccc4n3c2=O)cc1O | Active | Active | Non-toxic | –
CCOC(=O)C1=C(C)N=c2s/c(=C\c3ccc(C)s3)c(=O)n2C1c1ccccc1 (centres undefined) | Active | – | Non-toxic | inhibition at 10 µM (RAW264.7 [2]): > 50%
CCOC(=O)C1=C(C)N=c2s/c(=C\c3ccc(N4CCOCC4)cc3)c(=O)n2C1c1ccccc1 (centres undefined) | – | – | Non-toxic | IC50 (RAW264.7 [4]): 4.17 µM; inhibition (RAW264.7 [4]): Dose-dependent effect; inhibition at 10 µM (RAW264.7 [1]): 62%; Activity (Mus musculus [6]): inactive; survival at 15 mg/kg (Mus musculus [7]): 70%; IC50 (RAW264.7 [5]): 0.83 µM; inhibition (RAW264.7 [5]): Dose-dependent effect; inhibition at 10 µM (RAW264.7 [2]): 92%
